24 molecules from PubChem BioAssay AID624106 (Broad Institute, 2012) can be followed below.

Calls of active or inactive are those of the source.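 How the source made its calls: active means fitted curve reaches a 35% absorbance drop at both wavelengths in duplicate, with AC35 under 50 µM; inactive means the rest, including signal rising instead of falling.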

Tested on in the first test: not listed separately
Briefly: pyoverdine output of iron-starved P. aeruginosa PAK, dose response, PAK wild type, OD405, dry powder, set 2 (AID 624106). To be noted: P. aeruginosa PAK + EDDHA, OD405 pyoverdine, 28 h; at 100 µM (top of the series). In outline:
(§1)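 Assay system: wild-type Pseudomonas aeruginosa PAK bacteria; buffer or medium: succinate M9 medium, pH 7.0, with 2 µM EDDHA iron chelator; doses: compounds 15 nM–100 µM final; times: compound exposure 28 h at 30 °C, humidified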
On to `N#CC(c1ccc(C(F)(F)F)c(Cl)n1)c1ccccc1OC(F)(F)F` (centres undefined), for which the activity change, negative = inhibition was -16% (inactive).
Still for that read-out and setting: under `COCCNC(C#N)c1ccc(Cl)cc1` (centres undefined) stands -12.1% (inactive); under `CN(C)CCCC(C#N)c1ccc(Cl)cc1` (centres undefined), -3.43% (inactive); under `CCCCC(C#N)c1ccc(F)cn1` (centres undefined), -12.4% (inactive).
Same read-out and setting: the same measure for `CN(C)CCCC(C#N)c1ccc(F)cc1` (centres undefined): -12.9% (inactive); for `N#CC1c2ccc(Cl)cc2CCc2cccnc21` (centres undefined): -13.8% (inactive); for `CCCCC(C#N)c1ccccn1` (centres undefined): -4.26% (inactive).
Take `Clc1ccc(C(c2cccc(Cl)n2)c2nn[nH]n2)cc1` (centres undefined): the activity change, negative = inhibition is 11.9% (inactive).
As to `CCCCC(c1ccc(Cl)cc1)c1nn[nH]n1` (centres undefined), the activity change, negative = inhibition was -8.03% (inactive).
Still for that read-out and setting: the same measure for `CCCCC(C#N)c1ccc(Cl)cc1` (centres undefined): -7.02% (inactive).
Still for that read-out and setting: under `COCCOCCC(C#N)c1ccc(F)cc1` (centres undefined) stands -8.85% (inactive); under `COCCOCCC(C#N)c1ccc(Cl)cc1` (centres undefined), -2.61% (inactive); under `CCCCC(C#N)c1ccc(Cl)cn1` (centres undefined), -7.7% (inactive).
Still for that read-out and setting: under `CCCCC(C#N)c1ccc(F)cc1` (centres undefined) stands -5.09% (inactive); under `COCCC(C#N)c1ccc(Cl)cc1` (centres undefined), -2.12% (inactive).

The next test deals with P. aeruginosa PAK + EDDHA, OD405 pyoverdine, 28 h. Described as above.
Conditions: not given
In outline: as §1
Regarding `N#CC(c1cccc(Cl)n1)c1ccc(Cl)cc1F` (centres undefined), the AC35 is 25.9 µM.
On the same count and under the same terms, under `N#Cc1cccc(C(C#N)c2ccc(F)cc2)n1` (centres undefined) stands > 100 µM (inactive); under `N#CC(c1ccc(Cl)cc1)c1cccc(C(F)(F)F)n1` (centres undefined), 19.3 µM.
On the same count and under the same terms, under `N#CC(c1ccc(F)cc1)c1cccc(C(F)(F)F)n1` (centres undefined) stands 45.4 µM; under `N#CC(c1ccc(Cl)cc1)N1CCCC1` (centres undefined), > 100 µM (inactive).
The same measure, in the same setting: under `N#CC(c1ccc(Cl)cc1)c1cccc(Cl)n1` (centres undefined) stands 67 µM; under `N#CC(c1cccc(C(F)(F)F)n1)c1ccc(Cl)cc1F` (centres undefined), 18.8 µM.
`COCCC(C#N)c1ccc(F)cc1` (centres undefined): the AC35 was > 100 µM (inactive).
On the same count and under the same terms, the same measure for `N#CC(c1ccc(Cl)cc1)c1ccccn1` (centres undefined): > 100 µM (inactive).
